Source: ChEMBL document CHEMBL3612036, “Design, Synthesis, and Cardioprotective Effects of N-Mercapto-Based Hydrogen Sulfide Donors” (J Med Chem, 2015)
The source made the active and inactive calls. No cut-off for these calls is given here.

Experiments:
[1] = […] peak time for H2S release in pH 7.4 PBS buffer containing 10% THF incubated for 2 hrs at room temperature in presence of cysteine by methylene blue based UV-Vis spectrometry; format: physicochemical; settings: pH 7.4, 2 h
Procedure, shortened: (§1)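 Donor (30 mM THF stock; 0.1 mM final) was added to PBS (pH 7.4, 50 mM)/THF 9:1 containing the stated thiol, at room temperature for 2 h. 1.0 mL aliquots were taken periodically into methylene blue cocktail (zinc acetate, N,N-dimethyl-p-phenylenediamine in HCl, FeCl3 in HCl) and reacted 15 min. Absorbance was read at 670 nm and H2S quantified against a Na2S calibration curve; peak concentration and peak time were recorded.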

[2] = […] peak time for H2S release in pH 7.4 PBS buffer containing 10% THF incubated for 2 hrs at room temperature in presence of 1 mM GSH by methylene blue based UV-Vis spectrometry; format: physicochemical; settings: pH 7.4, 2 h; procedure, shortened: as §1
[3] = GSH-induced H2S release assessed as peak H2S level in pH 7.4 PBS buffer containing 10% THF incubated for 2 hrs at room temperature in presence of cysteine by methylene blue based UV-Vis spectrometry; format: physicochemical; settings: pH 7.4, 2 h; procedure, shortened: as §1
[4] = GSH-induced H2S release assessed as peak H2S level in pH 7.4 PBS buffer containing 10% THF incubated for 2 hrs at room temperature in presence of 1 mM GSH by methylene blue based UV-Vis spectrometry; format: physicochemical; settings: pH 7.4, 2 h; procedure, shortened: as §1
[5] = system: H9c2; assay: Cytoprotective activity against H2O2-induced cell damage in rat H9c2 cells at 480 uM incubated for 1 hr before H2O2 challenge for 5 hrs by CCK8 assay; format: functional, cell-based
Procedure, shortened: (§2)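 H9c2 cells (high-glucose DMEM, 10% FBS, 37 °C, 5% CO2) were preincubated 1 h with test agent, washed with PBS, then exposed to H2O2 (400 μM) for 5 h. Viability was read by CCK-8 (1:10 dilution, 3 h at 37 °C, absorbance 450 nm). The mean OD of 4 wells was expressed as % of control. Experiments were done in triplicate.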

[6] = system: H9c2; assay: Cytotoxicity against rat H9c2 cells assessed as reduction in cell viability at <40 uM incubated for 1 hr by CCK8 assay; format: cell-based; settings: h9c2, 1 h
Procedure, shortened: (§3)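 H9c2 cells (high-glucose DMEM, 10% FBS, 37 °C, 5% CO2) were exposed 1 h to donor over 20–160 μM, either alone or with 480 μM cysteine, then washed twice with PBS. Viability was measured by CCK-8 (1:10 dilution, 3 h at 37 °C, absorbance 450 nm). The mean OD of 4 wells was expressed as % of control, in triplicate.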

[7] = system: H9c2; assay: Cytotoxicity against rat H9c2 cells assessed as reduction in cell viability at >80 uM incubated for 1 hr by CCK8 assay; format: cell-based; settings: h9c2, 1 h; procedure, shortened: as §3
[8] = system: H9c2; assay: Cytotoxicity against rat H9c2 cells assessed as reduction in cell viability at 160 uM in presence of 480 uM cysteine incubated for 1 hr by CCK8 assay; format: cell-based; settings: h9c2, 1 h; procedure, shortened: as §3
[9] = system: H9c2; assay: Cytoprotective activity against H2O2-induced cell damage in rat H9c2 cells at 160 uM pre-incubated for 1 hr before H2O2 challenge for 5 hrs in presence of 480 uM cysteine by LDH release assay; format: functional, cell-based
Procedure, shortened: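 H9c2 cells at about 70% confluence were preconditioned 1 h with donor plus cysteine (480 μM), then treated with H2O2 (400 μM) for 5 h. Extracellular LDH was measured in supernatant; intracellular LDH in lysate made with 2% Triton X-100 in DMEM. Kit reaction ran 10 min at room temperature, read at 490/600 nm. % release = extracellular/(extracellular+intracellular). Run 4 times.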

[10] = system: H9c2; assay: Cytoprotective activity against H2O2-induced cell damage in rat H9c2 cells assessed as reduction in mitochondrial membrane potential loss at 160 uM pre-incubated for 1 hr before H2O2 challenge for 5 hrs in presence of 480 uM cysteine by Rh123 dye based fluorescent microscopy; format: functional
Procedure, shortened: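 H9c2 cells were grown in high-glucose DMEM with 10% FBS at 37 °C, 5% CO2. They were pretreated 1 h with donor plus cysteine (480 μM), then given H2O2 (400 μM) for 5 h. Rh123 (10 mg/L) was added for 15 min at 37 °C. Fluorescence microscopy gave mean Rh123 intensity from four random fields.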

[11] = Induction of […] release in pH 7.4 PBS buffer containing 10% THF incubated for 2 hrs at room temperature in presence of 2 mM cysteine by methylene blue based UV-Vis spectrometry; format: physicochemical; settings: pH 7.4, 2 h; procedure, shortened: as §1
[12] = Induction of […] release in pH 7.4 PBS buffer containing 10% THF incubated for 2 hrs at room temperature in presence of 0.5 mM cysteine by methylene blue based UV-Vis spectrometry; format: physicochemical; settings: pH 7.4, 2 h; procedure, shortened: as §1
[13] = system: Mus musculus; assay: Cardioprotective activity in C57BL6/J mouse model of myocardial ischemia/reperfusion assessed as reduction in infarct size per area-at-risk dosed through direct intracardiac injection at time of reperfusion by TTC staining method; format: functional, organism-based; settings: Myocardium
Procedure, shortened: (§4)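 Male C57BL/6J mice, 10–12 weeks old, anesthetised with pentobarbital (50 mg/kg) plus ketamine (60 mg/kg). Left coronary artery occluded with PE-10 tubing for 45 min. Single intracardiac injection at reperfusion; vehicle 0.5% v/v THF in sterile saline. Reperfusion lasted 24 h, then area-at-risk and infarct measured by Evans blue/TTC staining. n = 6–17 per group.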

[14] = system: Mus musculus; assay: Cardioprotective activity in C57BL6/J mouse model of myocardial ischemia/reperfusion assessed as reduction in infarct size per area-at-risk at 100 ug/kg dosed through direct intracardiac injection at time of reperfusion by TTC staining method; format: functional; settings: Myocardium; procedure, shortened: as §4
[15] = system: Mus musculus; assay: Effect on area-at-risk per left ventricle in C57BL6/J mouse model of myocardial ischemia/reperfusion at 50 and 100 ug/kg dosed through direct intracardiac injection at time of reperfusion by TTC staining method; format: organism-based, Heart left ventricle; settings: in vivo, 0.1 mg/kg; procedure, shortened: as §4
[16] = system: H9c2; assay: Cytoprotective activity against H2O2-induced cell damage in rat H9c2 cells at 160 uM incubated for 1 hr before H2O2 challenge for 5 hrs by CCK8 assay; format: functional, cell-based; procedure, shortened: as §2

Compound: CC(=O)NSC(=O)c1ccccc1
- Time [1]: 45 min
- Time [2]: 50 min
- Activity [3]: 46.4 µM
- Activity [4]: 58.3 µM

Compound: Cc1ccccc1C(=O)SNC(=O)c1ccccc1
- Time [1]: 60 min
- Time [2]: 70 min
- Activity [3]: 29.4 µM
- Activity [4]: 19.8 µM

Compound: O=C(NSC(=O)c1ccc(F)cc1)Nc1ccccc1
- Time [1]: 75 min
- Time [2]: 90 min
- Activity [3]: 18.8 µM
- Activity [4]: 18.5 µM

Compound: O=C(NSC(=O)c1cccc(Cl)c1)c1ccccc1
- Time [1]: 50 min
- Time [2]: 60 min
- Activity [3]: 49.4 µM
- Activity [4]: 31.3 µM

Compound: Cc1ccc(C(=O)SNC(=O)Nc2ccccc2)cc1
- Time [1]: 105 min
- Time [2]: 130 min
- Activity [3]: 16.5 µM
- Activity [4]: 20 µM

Compound: COc1ccc(C(=O)SNC(=O)Nc2ccccc2)cc1
- Time [1]: 105 min
- Time [2]: 120 min
- Activity [3]: 14.1 µM
- Activity [4]: 26.4 µM

Compound: Cc1cccc(C(=O)SNC(=O)c2ccccc2)c1
- Time [1]: 55 min
- Time [2]: 65 min
- Activity [3]: 49.3 µM
- Activity [4]: 39.3 µM

Compound: O=C(Cc1ccccc1)SNC(=O)c1ccccc1
- Time [1]: 50 min
- Time [2]: 60 min
- Activity [3]: 33.4 µM
- Activity [4]: 47.5 µM

Compound: N[C@@H](CS)C(=O)O
- Activity [5]: inactive

Compound: CCC(=O)NSC(=O)c1ccccc1
- Time [1]: 55 min
- Time [2]: 60 min
- Activity [3]: 44.1 µM
- Activity [4]: 54.1 µM

Compound: CC(=O)Oc1ccccc1C(=O)NSC(=O)c1ccccc1
- Time [1]: 60 min
- Time [2]: 60 min
- Activity [3]: 35.1 µM
- Activity [4]: 44.5 µM

Compound: COc1ccc(C(=O)SNC(=O)c2ccccc2)cc1
- Time [1]: 60 min
- Time [2]: 65 min
- Activity [3]: 41.8 µM
- Activity [4]: 46.8 µM
- Activity [6]: Non-toxic
- Activity [7]: Toxic
- Activity [8]: Non-toxic
- Activity [9]: Active
- Activity [10]: Active

Compound: CC(C)(C)C(=O)SNC(=O)c1ccccc1
- Time [1]: 80 min
- Time [2]: 90 min
- Activity [3]: 37.5 µM
- Activity [4]: 48.1 µM

Compound: CC(=O)SNC(=O)c1ccccc1
- Time [1]: 60 min
- Time [2]: 70 min
- Activity [3]: 48.4 µM
- Activity [4]: 63.1 µM

Compound: O=C(NSC(=O)C1CCCC1)c1ccccc1
- Time [1]: 60 min
- Time [2]: 65 min
- Activity [3]: 40.9 µM
- Activity [4]: 49.9 µM

Compound: O=C(NSC(=O)c1ccccc1)c1ccccc1
- Activity [11]: Active
- Activity [12]: Not Active
- Time [1]: 55 min
- Time [2]: 65 min
- Activity [3]: 55.8 µM
- Activity [4]: 51.2 µM
- Activity [6]: Non-toxic
- Activity [7]: Toxic
- Activity [8]: Non-toxic
- Activity [9]: Active
- Activity [10]: Active
- inhibition [13]: Dose-dependent effect
- inhibition in vivo at 0.1 mg/kg [14]: 35%
- Activity [15]: Non-toxic

Compound: O=C(NSC(=O)c1ccccc1)Nc1ccccc1
- Time [1]: 95 min
- Time [2]: 110 min
- Activity [3]: 21.5 µM
- Activity [4]: 29.9 µM

Compound: O=C(NSC(=O)C1CCCCC1)c1ccccc1
- Time [1]: 65 min
- Time [2]: 80 min
- Activity [3]: 48.1 µM
- Activity [4]: 68.2 µM

Compound: COc1cccc(C(=O)SNC(=O)c2ccccc2)c1
- Time [1]: 55 min
- Time [2]: 80 min
- Activity [3]: 47 µM
- Activity [4]: 39.5 µM

Compound: O=C(N[C@@H](CS)C(=O)O)c1ccccc1
- Activity [16]: inactive

Compound: COC(=O)c1ccc(C(=O)SNC(=O)c2ccccc2)cc1
- Time [1]: 50 min
- Time [2]: 55 min
- Activity [3]: 38.8 µM
- Activity [4]: 36 µM

Compound: O=C(NSC(=O)c1ccc(Cl)cc1)Nc1ccccc1
- Time [1]: 95 min
- Time [2]: 120 min
- Activity [3]: 18.2 µM
- Activity [4]: 24.9 µM

Compound: Cc1ccc(NC(=O)NSC(=O)c2ccccc2)cc1
- Time [1]: 90 min
- Time [2]: 130 min
- Activity [3]: 21.8 µM
- Activity [4]: 27.4 µM

Compound: NC(=O)c1ccccc1
- Activity [16]: inactive

Compound: CCCC(=O)NSC(=O)c1ccccc1
- Time [1]: 60 min
- Time [2]: 60 min
- Activity [3]: 45.9 µM
- Activity [4]: 58.3 µM

Compound: CC(C(=O)SNC(=O)c1ccccc1)c1ccccc1 (stereo unspecified)
- Time [1]: 60 min
- Time [2]: 70 min
- Activity [3]: 48.2 µM
- Activity [4]: 55.6 µM

Compound: CC(C)C(=O)SNC(=O)c1ccccc1
- Time [1]: 65 min
- Time [2]: 70 min
- Activity [3]: 40.7 µM
- Activity [4]: 58.4 µM

Compound: O=C(NSC(=O)c1ccc(C(F)(F)F)cc1)c1ccccc1
- Time [1]: 45 min
- Time [2]: 60 min
- Activity [3]: 48.3 µM
- Activity [4]: 28.1 µM

Compound: CN(C)c1ccc(C(=O)SNC(=O)c2ccccc2)cc1
- Time [1]: 65 min
- Time [2]: 80 min
- Activity [3]: 19.5 µM
- Activity [4]: 7.6 µM

Compound: Cc1ccccc1C(=O)NSC(=O)c1ccccc1
- Time [1]: 55 min
- Time [2]: 65 min
- Activity [3]: 51.4 µM
- Activity [4]: 57.6 µM

Compound: COc1ccccc1C(=O)SNC(=O)c1ccccc1
- Time [1]: 60 min
- Time [2]: 80 min
- Activity [3]: 29 µM
- Activity [4]: 34 µM

Compound: Cc1ccc(C(=O)SNC(=O)c2ccccc2)cc1
- Time [1]: 60 min
- Time [2]: 60 min
- Activity [3]: 45.4 µM
- Activity [4]: 39.8 µM

Compound: O=C(NSC(=O)c1ccccc1)c1ccc(F)cc1
- Time [1]: 55 min
- Time [2]: 65 min
- Activity [3]: 38.5 µM
- Activity [4]: 43.3 µM

Compound: O=C(NSC(=O)c1ccccc1)Nc1ccc(Cl)cc1
- Time [1]: 110 min
- Time [2]: 120 min
- Activity [3]: 10.7 µM
- Activity [4]: 20.9 µM

Compound: O=C(NSC(=O)c1ccccc1)c1cccc(Cl)c1
- Time [1]: 60 min
- Time [2]: 70 min
- Activity [3]: 25.2 µM
- Activity [4]: 29.9 µM
